From article PMC6299426 (Theranostics, 2018)
Where two headings read alike, the source gives them in different places. Marks after values point to notes of the source that are not given here. One block for each molecule: values may come before it.

Legend:
[1] = Identification of albiflorin metabolites in vivo; parameters: species or system ICR mice; conditions: after albiflorin administration
In short: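 Fecal metabolites were profiled by LC/MSn-IT-TOF. Feces were extracted with methanol (1/10, g/mL) by ultrasound for 30 min and centrifuged 10 min at 21100 ×g; 20 μL of supernatant was injected. Separation used a C18 column (250 × 4.6 mm, 5 μm) with a water/0.5% formic acid–methanol gradient at 0.8 mL/min over 45 min. Brain was sampled 2 h after oral dosing at 14 mg/kg, with analytes quantified by HPLC-MS/MS.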

[2] = test system: D-amino acid oxidase (DAAO); assay: D-serine oxidation by pure DAAO in vitro; type: biochemical; conditions: 89 μM, 15 min at 37 °C; control 13%
[3] = test system: reserpine-induced acute depression model mice; assay: Tail suspension test in reserpine-induced acute depression model; type: in vivo, ICR mice; conditions: model group 140.6 ± 13.6 s
[4] = test system: reserpine-induced acute depression model mice; assay: Degree of ptosis in reserpine-induced acute depression model; type: in vivo, ICR mice; conditions: 7 days, 1 h after reserpine, scale 0-4, model 2.7
[5] = test system: reserpine-induced acute depression model mice; assay: Out-circle rate in reserpine-induced acute depression model; type: in vivo, ICR mice; conditions: 7 days, in 15 s, model 20.0
[6] = test system: reserpine-induced acute depression model mice; assay: Body temperature in reserpine-induced acute depression model; type: in vivo, ICR mice; conditions: 7 days, 4 h after reserpine, model 34.55±0.25
[7] = biological target: D-amino acid oxidase (DAAO) (Mus musculus, UniProt P18894); assay: DAAO activity in mouse brain homogenate; type: biochemical, ICR mice; conditions: 5 and 10 μg/mL, 30 min at 37 °C
Chain of D-amino acid oxidase (DAAO) (Mus musculus, UniProt P18894) (P18894 whole entry): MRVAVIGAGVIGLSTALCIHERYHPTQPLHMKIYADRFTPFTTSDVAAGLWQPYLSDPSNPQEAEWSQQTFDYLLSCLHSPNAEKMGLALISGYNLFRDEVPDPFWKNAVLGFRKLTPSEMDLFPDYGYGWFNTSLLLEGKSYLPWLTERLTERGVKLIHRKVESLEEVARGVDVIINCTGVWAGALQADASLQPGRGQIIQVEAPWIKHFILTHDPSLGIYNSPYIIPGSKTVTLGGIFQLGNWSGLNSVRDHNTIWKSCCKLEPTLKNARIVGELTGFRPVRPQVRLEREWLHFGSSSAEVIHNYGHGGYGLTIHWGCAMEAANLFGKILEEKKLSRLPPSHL
In short: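 Brains from ten ICR mice, killed by cervical dislocation, were rinsed in saline, blotted, weighed and homogenized in 2 volumes (v/w) saline. Test compounds at final 5 or 10 μg/mL were added and incubated 30 min at 37 °C. DAAO activity was measured by ELISA kit.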

[8] = test system: chronic stress-induced depression model rats; assay: Sugar preference test in chronic stress-induced depression model; type: in vivo, SD rats; conditions: 14 mg/kg orally, 14 days
In short: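 SD rats were exposed to multiple alternating stressors for 8 weeks; there were 6 groups of 10, including an unstressed control. Treatment lasted 14 days, and PGF rats stayed on antibiotics throughout. Sugar preference was tested on days 0 and 14. Data are mean ± standard deviation, analysed by two-way ANOVA and t-test.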

[9] = test system: carboxylesterase of the gut microbiota; type: biochemical, SD rats; conditions: without inhibitor 100%
In short: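 Carboxylesterase inhibitor BNPP (0.3, 0.9 or 3 mM) was added together with test compound (final 1 mg/mL) to pre-incubated pooled SD rat colon-content cultures. Incubation was anaerobic (N2) at 37 °C. Conversion was followed by C18 LC/MSn-IT-TOF.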

- Where the metabolite was detected in mice [1]: only detected in the feces
Molecule: glucuronic acid-conjugated albiflorin [M3]

- D-serine in DAAO system (%) [2]: 38%
Molecule: Cc1cc(C(=O)O)n[nH]1 [AS057278, reference compound]

Molecule: CNCCC(Oc1ccc(C(F)(F)F)cc1)c1ccccc1 (stereo not shown) [fluoxetine, reference compound]
- Immobility time in tail suspension test ([3]; 10 mg/kg for 7 days): 76.0 ± 17.8 s
- Mean score of ptosis ([4]; 10 mg/kg): 1.4 ^*
- Rate of out-circle ([5]; 10 mg/kg): 60.0%
- Body temperature ([6]; 10 mg/kg): 35.31±0.26 ºC

- Activity of DAAO in brain homogenate [7]: significantly inhibit
- D-serine in DAAO system (%) [2]: 32%
- Where the metabolite was detected in mice [1]: detected in plasma, feces and brain
Molecule: O=C(O)c1ccccc1 [benzoic acid, Benzoic acid]
- Sugar preference values vs depression group [8]: significantly higher
- Immobility time in tail suspension test ([3]; 14 mg/kg for 7 days): 99.5 ± 10.1 s
- Mean score of ptosis ([4]; 14 mg/kg): 1.7 ^*
- Rate of out-circle ([5]; 14 mg/kg): 70.0 ^* %
- Body temperature ([6]; 14 mg/kg): 35.23±0.40 ºC

Molecule: O=[N+]([O-])c1ccc(OP(=O)(O)Oc2ccc([N+](=O)[O-])cc2)cc1 [BNPP, bis-p-nitrophenyl phosphate]
- Albiflorin conversion rate in presence of inhibitor ([9]; BNPP 0.3 mM): 82.7%
- Albiflorin conversion rate in presence of inhibitor ([9]; BNPP 0.9 mM): 51.5%
- Albiflorin conversion rate in presence of inhibitor ([9]; BNPP 3 mM): 11.3%

- Where the metabolite was detected in mice [1]: only detected in the feces
Molecule: hydroxylalbiflorin [M1]

- Where the metabolite was detected in mice [1]: only detected in the feces
Molecule: dihydroxylalbiflorin [M2]
